Compounds with a hit are over-represented: about 2.3% of the library has one in this group of screens.
V1aR counter: agonists of human V1a receptor, primary screen, counter-screen for OXTR agonist project, fluorescence, CHO-V1R cells | Vasopressin V1a receptor (Homo sapiens), P37288 | Fluo-8 calcium fluorescence, agonist mode; 0% DMSO, 100% 3 nM vasopressin | activation, % at 3 µM | 320,000 compounds, 0.25% hits | AID 2797, 2010;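 active = activation above the mean activation of all tested compounds plus 3 SD, per screening run, cut at about 20% in these data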;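 note: signal is peak over basal fluorescence ratio across a 100 second FLIPR read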
Target sequence (P37288 whole entry, looked up): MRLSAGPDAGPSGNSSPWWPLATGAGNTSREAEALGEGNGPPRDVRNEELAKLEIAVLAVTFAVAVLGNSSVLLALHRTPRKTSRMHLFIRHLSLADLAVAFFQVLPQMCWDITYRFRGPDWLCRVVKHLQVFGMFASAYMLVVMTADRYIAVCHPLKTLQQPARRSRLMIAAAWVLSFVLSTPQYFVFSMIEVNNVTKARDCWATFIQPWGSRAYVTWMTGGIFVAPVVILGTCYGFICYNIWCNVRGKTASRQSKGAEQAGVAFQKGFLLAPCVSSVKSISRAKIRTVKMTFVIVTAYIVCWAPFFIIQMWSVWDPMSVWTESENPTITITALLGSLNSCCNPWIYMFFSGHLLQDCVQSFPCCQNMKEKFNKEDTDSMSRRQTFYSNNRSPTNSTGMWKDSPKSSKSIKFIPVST
TAAR1 agonist: human TAAR1 agonists, primary screen, Fluo-8 calcium fluorescence, CHO RD-HGA16 cells | activation, % at 3 µM | 360,000 compounds, 0.99% hits | vehicle wells 0%, saturating PEA agonist 100% | AID 624467, 2012;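 active = activation above the mean activation of all test compounds in the run plus 3 SD, cut at about 38% in these data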
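Repeats: no replicates (n 1) | Material: CHO-derived RD-HGA16 cells with stable Gα16 and human TAAR1 | Technique: Kinetic Fluo-8 calcium fluorescence | Schedule: 17-24 h seeding, 75 min 37 °C dye, 30 min RT | Evaluation: % activation from peak over basal fluorescence ratio, DMSO-to-PEA scaled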
OXTR potentiate: human OXTR potentiators, primary screen, fluorescence, CHO-OTR cells, Fluo-8 calcium; Oxytocin receptor (Homo sapiens), P30559; Fluo-8 calcium fluorescence, potentiator mode; 0% = oxytocin EC15, 100% = EC100; activation, % at 3 µM; 320,000 compounds, 0.061% hits; AID 2445, 2010;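 active = activation above that plate's cutoff, the mean activation of tested compounds plus 3 SD, cut at about 6.6% in these data, passing the limit was not always enough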;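 note: 100% uses oxytocin at 75 nM as the full agonist control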
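Assay system: CHO cell line stably expressing human OTR. Reagent: EC15 oxytocin agonist. Dosing: single dose, 3.0 µM nominal final compound concentration. Timing: compound 6 min at room temperature before oxytocin, 100 s read. Signal: kinetic Fluo-8 calcium fluorescence. Controls: oxytocin EC15 low and EC100 high.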
OXTR agonist: human OXTR agonists, primary screen, fluorescence, CHO-OTR cells, Fluo-8 calcium; Oxytocin receptor (Homo sapiens), P30559; Fluo-8 calcium fluorescence; normalized: DMSO 0%, oxytocin 100%; activation, % at 3 µM; 320,000 compounds, 0.32% hits; AID 2435, 2010;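 active = activation above the mean of all tested compounds plus 3 SD, cutoff set per screening run, cut at about 20% in these data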;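 note: peak over basal fluorescence ratio from a 100 s FLIPR kinetic read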
TAAR1 antagonist: human TAAR1 antagonists, primary screen, Fluo-8 calcium fluorescence, CHO RD-HGA16 cells; 360,000 compounds, 1.5% hits; antagonist; Trace amine-associated receptor 1 (Homo sapiens), Q96RJ0; inhibition, % at 3 µM;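 active = inhibition above a per-plate cutoff, the mean inhibition of test compounds on that plate plus 3 SD, cut at about 49% in these data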;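 note: 0% = DMSO plus EC80 beta-PEA response and 100% = DMSO alone without agonist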
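System: RD-HGA16 CHO cells with stable hTAAR1 and Gα16 | Probe or stimulus: EC80 β-phenethylamine stimulus | Dosing: 3 µM, single point | Times: Dye loading 75 min at 37 °C, then 30 min room temperature | Measured by: Fluo-8 calcium-sensitive fluorescence | Read-out basis: % inhibition of agonist calcium response | Replicates: n of 1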
An asterisk follows results filed as active; · = not tested or not shown; + = active, no number.

SMILES | V1aR counter | TAAR1 agonist | OXTR potentiate | OXTR agonist | TAAR1 antagonist
Cc1ccc(C(c2sc3ncnn3c2O)N2CCCCC2)cc1 (stereo not drawn) | 0 | -1 | -4 | 0 | -16
CC(C)(C)C(=O)c1sc2nc(-c3cccs3)cc(C(F)(F)F)c2c1N | 4 | 11 | -5 | 3 | 27
Cc1ccc(C(=O)CCC(=O)OCC(=O)N2c3ccccc3NC(=O)C2(C)C)cc1 | · | 6 | · | · | 44
O=C(O)[C@H](Cc1ccccc1)NC(=O)[C@H]1O[C@@H](n2ccc(=O)[nH]c2=O)[C@H](O)[C@@H]1O | · | 2 | · | · | 4
Cc1nn(-c2ccccc2)nc1C(=O)Nc1cccc(C(=O)NC2CC2)c1 | · | 11 | · | · | 60*
Cc1ccc(C(=O)OCC(=O)N(CCc2ccccc2)Cc2ccccc2)cc1S(=O)(=O)N1CCOCC1 | 2 | 4 | -8 | -1 | 50*
COc1cccc(NC(=O)CN(C)C(=O)c2ccccc2-c2nc3ccccc3s2)c1 | -1 | 3 | -8 | -2 | 15
Cc1ccc(Nc2nc(NCc3ccco3)c3ccccc3n2)cc1 | 13 | 50* | -29 | 13 | -3
CC(CO)NS(=O)(=O)c1cc(Cl)ccc1F (stereo not drawn) | · | 2 | · | · | 1
COc1ccc(C=NN(C)C(=O)Nc2cccc(Cl)c2)cc1OC | · | 0 | · | · | 19
COc1ccc(-c2sc3ccccc3c2C#CCCO)cc1 | 0 | -2 | -10 | 1 | 19
Cc1cccc(OCc2nc(C#N)c(NCc3ccc4c(c3)OCO4)o2)c1 | 0 | 12 | -10 | -1 | 37
CCCCn1c(N)c(N(CC(C)C)C(=O)CCCc2cccs2)c(=O)[nH]c1=O | 0 | -1 | -2 | -1 | 4
CC(C)(C)OC(=O)N1CCCC(C(=O)Nc2cccc(C(=O)NCCc3ccccc3)c2)C1 (stereo not drawn) | · | 13 | · | · | 49*
C/C=C(/C)C(=O)OC1CC(C)(C)C[C@H]2C3=CC[C@@H]4[C@@]5(C)CCC(O[C@@H]6O[C@@H](C(=O)O)[C@@H](O)C(O[C@@H]7OC[C@H](O)[C@@H](O)[C@@H]7O[C@@H]7OC(CO)C(O)[C@@H](O)[C@@H]7O)C6O[C@@H]6OC(CO)C(O)C(O)C6O)[C@@](C)(CO)[C@@H]5CC[C@]4(C)[C@]3(C)CC(O)[C@@]12CO (stereo partly drawn) | 22* | · | -12 | 44* | ·
CC(C)C(NC(=O)c1ccc(F)cc1)C(=O)OCC(=O)N1CC(=O)Nc2ccccc21 (stereo not drawn) | -1 | -1 | -3 | -2 | 8
O=C(N/N=C/c1cccnc1)c1cc(-c2cccs2)nc2ccccc12 | 1 | 13 | 0 | 2 | 21
CC(=O)Nc1ccc(Nc2c3c4c(cccc4n(C)c2=O)C(=O)c2ccccc2-3)cc1 | 0 | 7 | 1 | 1 | 6
O=C(COC(=O)c1cc(Br)ccc1O)Nc1ccc2c(c1)OCCO2 | 4 | 14 | -8 | 2 | 51*
CC(=O)c1cccc(NC(=O)c2ccc(N(C)S(=O)(=O)c3ccc(C)cc3)cc2)c1 | 8 | 7 | -10 | 2 | 55*
COc1ccc(NC(=O)CSc2nc3ccsc3c(=O)n2CCCCCC(=O)O)cc1 | 0 | 4 | 2 | 0 | 50*
O=c1[nH]c2ccccc2nc1/C=C(\O)c1cccs1 | 29* | 28 | -15 | 23* | 9
Cc1ccccc1N=C1SC(CC(=O)Nc2ccc3ccccc3c2)C(=O)N1Cc1ccccn1 (stereo not drawn) | 4 | 10 | -9 | 3 | 51*
O=[N+]([O-])c1ccc(NC(=S)NCc2ccncc2)cc1 | 11 | 18 | -13 | 9 | 11
Cc1ccc(S(C)(=O)=O)cc1C(=O)OCC(=O)N(Cc1ccccc1)Cc1ccccc1 | 2 | 17 | -6 | -1 | 54*
SMILES | V1aR counter | TAAR1 agonist | OXTR potentiate | OXTR agonist | TAAR1 antagonist
Nc1ccc2nc3c(=O)n(C4CCCCC4)c(=O)[nH]c3nc2c1 | 159* | 88* | -8 | 91* | 33
O=C(Nc1ccc(-c2noc(-c3cccs3)n2)cc1)c1cccnc1 | 5 | 17 | -11 | 4 | 56*
CCN(C(=O)COc1cc(=O)n(CC)c2ccccc12)c1cccc(Cl)c1 | 2 | 12 | -11 | 1 | 3
CCN(CC)C(=O)CSc1nc2ccc(NC(=O)CSc3nnc(COc4ccccc4C)n3C)cc2s1 | 1 | 17 | -11 | 0 | 56*
Cc1nn(-c2ccccc2)c(C)c1NC(=O)COC(=O)c1ccc(Cl)c(S(N)(=O)=O)c1 | 1 | 13 | -9 | 1 | 53*
O=c1ccc2c(-c3ccccc3)c3ccc(O)cc3oc-2c1 | + | 673* | -25 | 850* | 105*
COCC(C)NC(=O)CSc1nc2ccccc2c(=O)n1CCc1ccc(S(N)(=O)=O)cc1 (stereo not drawn) | 2 | 13 | 0 | 1 | 54*
Cc1cc(=O)c2c(ccc3c(=O)cc(C)[nH]c32)[nH]1 | · | 3 | · | · | -30
COC(=O)C1=C(C)N(Cc2cccc(C(F)(F)F)c2)C(=NCc2ccc(C(F)(F)F)cc2)NC1c1cccc(C(F)(F)F)c1 (stereo not drawn) | · | 8 | · | · | 19
CC(C)c1ccc(NC(=O)Nc2nc(C(N)C(C)C)cs2)cc1 (stereo not drawn) | · | 29 | · | · | 28
COc1ccc2c(COC(=O)CC3Sc4ccccc4NC3=O)cc(=O)oc2c1 (stereo not drawn) | 4 | 15 | -15 | 2 | 54*
O=C1NC[C@H](c2ccccc2)OC(=O)[C@H](Cc2ccc(F)cc2)C/C=C\C[C@H]1CC(=O)N(CCO)Cc1ccccc1 | 1 | 38* | -8 | -1 | 82*
O=C(/C=C\c1ccco1)Nc1nc(-c2ccc3ccccc3c2)cs1 | 2 | 9 | -6 | -1 | 49*
NC(Cc1ccc(O)cc1)C(=O)NN=Cc1ccccc1O (stereo not drawn) | · | 2 | · | · | -7
COC(=O)[C@]12C[C@H](CC(=O)N3CCCCC3)C(=O)N(Cc3ccc4c(c3)OCO4)C1=C[C@H](COCc1ccccc1)O[C@@H]2C | · | -1 | · | · | -13
Cc1nn(-c2ccccc2)c(C)c1NC(=O)COC(=O)c1cc(Br)ccc1O | 0 | 18 | -8 | 0 | 61*
Cc1ccc(C(OCC(O)CNCc2ccc(F)cc2)c2ccccc2)cc1 (stereo not drawn) | 12 | 40* | -14 | 13 | 32
O=C(NCc1cccs1)c1cc(-c2ccc(O)cc2)on1 | 10 | 41* | -14 | 11 | 1
OC(COc1ccccc1F)CN1CCC(Cc2ccccc2)CC1 (stereo not drawn) | 1 | 4 | 5 | 4 | -2
CCC(CC)c1nnc(NC(=O)Cc2ccccc2[N+](=O)[O-])s1 | 15 | 49* | -10 | 15 | -9
CN(C)c1nc(OCCOC(=O)c2ccccc2)nc(N(C)C)n1 | 4 | 39* | 0 | 7 | 11
